Compounds with a hit are over-represented: about 3.5% of the library has one in this group of screens.
RGS4 inh – human RGS4 inhibition. P49798. B-score at 10 µM. actives 0.45% (n = 310,000). AID 463165. HEK293 M3R/RGS4 inducible, Fluo-4 calcium flux; stronger effect = higher value; triggered by carbachol at its EC20;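 active = B-score, a plate-corrected calcium signal, over three deviations above library mean, with baseline fluorescence within five deviations of library mean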;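 note: RGS4 expression induced by doxycycline in cells with stable M3 receptor; B-score is computed from the integrated fluorescence ratio over baseline after carbachol; higher B-score means a larger calcium signal and so more RGS4 inhibition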
Target sequence (P49798 whole entry, looked up): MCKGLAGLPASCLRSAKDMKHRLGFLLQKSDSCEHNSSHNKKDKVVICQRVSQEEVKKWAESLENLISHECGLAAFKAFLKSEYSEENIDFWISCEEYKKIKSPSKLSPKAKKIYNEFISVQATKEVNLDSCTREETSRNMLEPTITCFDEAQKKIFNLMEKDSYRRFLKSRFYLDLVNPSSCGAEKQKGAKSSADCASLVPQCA
RGS4 pot – RGS4 potentiation or activation; actives 0.92% (n = 310,000); B-score at 10 µM; HEK293 M3R/inducible RGS4, carbachol calcium flux Fluo4; stronger effect = lower value;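 active = B-score of the integrated calcium signal more than 4 SD below the library mean, with starting fluorescence not abnormally high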;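 note: negative B-score means reduced calcium response which marks RGS4 activation or potentiation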
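Also added: carbachol at ECmax as muscarinic agonist stimulus; Assay system: HEK293 cells with stable M3R and inducible RGS4; Timing: overnight RGS4 induction, 30 min dye load 37 °C, 20 min compound RT; Measured by: Fluo4-AM (2 µM) calcium-flux fluorescence, kinetic read.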
MrgX1 allo act – human MrgX1 positive allosteric modulation, primary screen. AID 588675. B-score at 10 µM. actives 0.63% (n = 310,000). Q96LB2. MrgX1-HEK293, Fluo-4 calcium flux, FDSS; stronger effect = higher value;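 active = plate-corrected calcium response at least 3 library SD above typical, normal starting fluorescence, not activating the receptor alone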;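 note: compound read alongside a low EC10 to EC30 dose of BAM8-22 agonist; peak minus trough fluorescence over baseline measured at the second addition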
Target sequence (Q96LB2 whole entry, looked up): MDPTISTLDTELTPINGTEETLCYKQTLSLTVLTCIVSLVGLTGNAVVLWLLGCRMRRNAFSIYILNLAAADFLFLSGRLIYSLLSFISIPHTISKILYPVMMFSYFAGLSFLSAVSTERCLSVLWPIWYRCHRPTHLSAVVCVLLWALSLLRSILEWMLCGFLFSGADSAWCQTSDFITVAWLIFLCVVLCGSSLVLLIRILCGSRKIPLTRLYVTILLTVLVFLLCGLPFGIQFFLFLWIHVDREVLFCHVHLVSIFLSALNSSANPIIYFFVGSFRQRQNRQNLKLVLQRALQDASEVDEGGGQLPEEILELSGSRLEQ
MrgX1 antagonist – blocks BAM8-22 activation of human MrgX1 receptor | MRGX1-HEK293 calcium flux, Fluo-4, BAM8-22 antagonism; stronger effect = lower value | B-score at 10 µM | Q96LB2 | actives 1.3% (n = 310,000) | AID 588676;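 active = calcium-response B-score plate-corrected more than 3 library SD below zero, starting fluorescence within 5 deviations, no agonist response on first addition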;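 note: peak minus trough fluorescence over baseline after final BAM8-22 challenge near maximal dose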
MrgX1 agonist – activates human MrgX1 receptor signaling | MrgX1-HEK293 cells, Fluo-4 calcium fluorescence, agonist mode; stronger effect = higher value | B-score at 10 µM | Q96LB2 | actives 0.44% (n = 310,000);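 active = calcium response B-score plate-corrected fluorescence ratio at least 3 library SD, with starting fluorescence B-score inside 5 SD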
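Material: HEK293 cells stably expressing human MrgX1 receptor | Quantity: 15,000 cells per well | Times: Cells plated overnight, dye loaded 0.5 h 37 °C, 0.5 h room temperature | Measured by: Kinetic Fluo-4 NW fluorescence of intracellular calcium | Control set: Positive and negative controls per plate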
RGS4 block valid – validation of RGS4 inhibitors | HEK293 M3R/RGS4, carbachol calcium Fluo-4 fluorescence; carbachol added at its EC20; 0 = buffer wells, 100 = carbachol control | AID 492999 | shares compounds with RGS4 inh | actives 65% (n = 1,700) | calcium response, % at 10 µM;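 active = duplicate-averaged calcium response above the buffer-only control mean plus 5 SD of those controls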;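 note: integrated fluorescence ratio F max minus min over baseline F0; higher response in RGS4-induced cells means RGS4 inhibition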
M3R Ca ctr – checks RGS4 inhibitor effects in non-induced HEK293 M3R cells; activity (percent), % at 10 µM; actives 20% (n = 1,900); carbachol calcium Fluo-4; submaximal (EC20) carbachol stimulus; buffer wells 0%, carbachol control wells 100%; shares compounds with RGS4 inh; call rule not given here;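 note: RGS4 induction absent so cells express M3R without RGS4; higher means more calcium signal and flags a non-specific hit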
M3R basal Ca ctr – second counter-screen for RGS4 inhibitors: non-induced cells without carbachol; shares compounds with RGS4 inh; HEK293 M3R/RGS4 non-induced, Fluo-4 calcium, no carbachol; normalised: buffer wells 0%, carbachol wells 100%; calcium response (agonist-mode artifact), % at 10 µM; actives 22% (n = 1,900); AID 493001;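 active = duplicate-averaged calcium rise in uninduced cells above buffer wells' mean plus 5 SD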
MrgX1 ag confirm – confirmation of human MrgX1 receptor agonists | actives 78% (n = 600) | shares compounds with MrgX1 agonist | AID 602412 | activation, % at 10 µM | MrgX1-HEK293, Fluo-4 calcium fluorescence, FDSS;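 active = calcium signal rise, corrected for plate position, at least 3 library SD high, with starting brightness within 5 such deviations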
MrgX1 allo conf – human MrgX1 positive allosteric modulation, re-confirmation; activation (ratio percentage), % at 10 µM; actives 13% (n = 1,200); MrgX1-HEK293, Fluo-4 calcium fluorescence, FDSS; shares compounds with MrgX1 allo act;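 active = ratio at least 3 SD above the weak peptide control, stable starting fluorescence, no direct agonism earlier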;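 note: compound followed by low BAM8-22 agonist challenge near EC20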
HEK293 Ca flux – counter-screen for MrgX1 antagonists: effect in parental HEK293 cells | AID 624111 | fluorescence ratio F(max-min)/F0 at 10 µM | shares compounds with MrgX1 antagonist | Fluo-4 calcium fluorescence, FDSS | actives 2% (n = 4,000);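 active = duplicate-averaged calcium fluorescence ratio at least three times the standard deviation of buffer wells, a nonspecific response in parental cells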
HEK293 Ca counter – counter-screen for MrgX1 allosteric activators: effect in parental HEK293 cells. actives 0.4% (n = 4,000). fluorescence ratio F(max-min)/F0 at 10 µM. shares compounds with MrgX1 antagonist. AID 624114. parental HEK293 calcium flux, Fluo-4 fluorescence ratio; stronger effect = higher value;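 active = calcium fluorescence ratio, averaged over duplicates, at least 3 SD of the buffer-well ratio, meaning a nonspecific response in receptor-free cells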;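 note: untransfected parental HEK293 lacking MrgX1 used as counterscreen for MrgX1 allosteric activators; fluorescence change taken during the second addition on a kinetic imager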
HEK293 Ca cntr2 – counter-screen for MrgX1 activators: effect in parental HEK293 cells. shares compounds with MrgX1 antagonist. Fluo-4 calcium fluorescence (FDSS); stronger effect = higher value. fluorescence ratio F(max-min)/F0 at 10 µM. actives 8.7% (n = 4,000);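 active = calcium fluorescence ratio at least three times the spread of buffer wells, meaning a non-specific response in parental cells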
A number is an active result; - = inactive; . = no result given.

SMILES | RGS4 inh | RGS4 pot | MrgX1 allo act | MrgX1 antagonist | MrgX1 agonist | MrgX1 ag confirm | HEK293 Ca flux | HEK293 Ca counter | HEK293 Ca cntr2 | others
Cc1cccc(N/C(N)=N/c2nc(C)cc(C)n2)c1 | - | - | - | - | 69 | 358.4% | - | - | 75.8
O=C(O)c1cnn(-c2nc(-c3cccc(F)c3)cs2)c1C(F)(F)F | - | - | - | - | 48 | 156% | - | - | -
Cc1ccccc1C(=O)NNC(=S)NC(=O)COc1ccccc1 | - | - | - | - | 120 | 640.4% | - | - | 125
CC1(c2ccccc2)CC(C)(C)N2C(=O)C(=O)c3cccc1c32 (stereo not given) | - | - | - | - | 28.8 | - | - | - | -
COc1cc(C(=O)NC2CC(C)(C)CC(C)(C)C2)ccc1OC1CCN(C(C)=O)CC1 | - | - | - | - | - | . | . | . | .
Cc1ccccc1OCC(=O)NNC(=O)C1CCN(c2ncnc3sc(C)c(C)c23)CC1 | - | - | - | - | - | . | . | . | .
Cc1ccc(C)c(OCC(=O)Nc2ccc(S(=O)(=O)Nc3ncccn3)cc2)c1 | - | - | - | - | - | . | . | . | .
O=C(O)CCc1ccc(-c2ccc(Cl)cc2)n1Cc1ccco1 | - | - | - | - | 38 | 159% | - | - | -
COc1ccc(CCNc2cc(C)nc(N)n2)cc1OC | - | - | - | - | 45 | 242% | - | - | -
N#Cc1cn(Cc2ccccc2)c2ccccc12 | - | - | - | - | 30 | 161% | - | - | -
Cc1ccccc1Nc1nc(N)nc(-c2oc3ccccc3c2C)n1 | 6 | - | 47 | - | - | . | - | - | - | RGS4 block valid=27%;M3R Ca ctr=42%;M3R basal Ca ctr=-;MrgX1 allo conf=33%
CCC(CC)c1nc(C#N)c(NCc2ccccc2)o1 | - | - | - | - | 27 | 230% | - | - | 50
CCCOc1ccc(CCCN=C(N)N)cc1Cl | - | - | - | - | - | . | . | . | .
CCOC(=O)C1=C(O)/C(=C\c2cccc(OC)c2)N=C1C | 13.9 | - | - | - | 31.8 | 158.3% | - | - | - | RGS4 block valid=47.0%;M3R Ca ctr=-;M3R basal Ca ctr=-
S=C(N/N=C/c1cccc2ccccc12)Nc1cccc(Cl)c1 | - | - | - | - | - | . | . | . | .
Cc1cc(C)nc(/N=C(\N)Nc2cccc(OCc3ccccc3)c2)n1 | - | - | - | - | 153 | 523% | - | - | 100
CCOc1ccc(S(=O)(=O)NC2CCCC2)cc1 | - | - | - | - | - | . | . | . | .
O=C(CCN1CCN(c2ccccc2F)CC1)c1ccc(Br)cc1 | 19 | - | - | - | 40 | - | - | - | - | RGS4 block valid=39%;M3R Ca ctr=-;M3R basal Ca ctr=8.5%
N#Cc1c(-c2c(Cl)cccc2Cl)noc1/C=C/Nc1ccc(C(=O)O)cc1 | 5.4 | - | 12 | - | - | . | - | - | - | RGS4 block valid=18%;M3R Ca ctr=-;M3R basal Ca ctr=-;MrgX1 allo conf=-
O=C(N/N=C/c1ccc(-c2ccccc2[N+](=O)[O-])o1)[C@H]1C[C@@H]1c1ccccc1 | - | - | - | - | - | . | . | . | .
Cc1ccc(C(=O)N/C(=C\c2cccs2)C(=O)NCC2CCCO2)cc1C (stereo not given) | - | - | - | - | - | . | . | . | .
Cc1noc(NS(=O)(=O)c2ccc(N/C=C/C(=O)c3ccncc3)cc2)c1C | - | - | - | - | - | . | . | . | . | RGS4 block valid=-;M3R Ca ctr=-;M3R basal Ca ctr=-
Cn1ncc(Br)c1C(=O)NC1CCCCCC1 | - | - | - | - | - | . | . | . | .
O=C(O)C/C(=C\c1cc(Cl)c2c(c1)OCO2)c1nc2ccccc2s1 | - | - | - | - | 35 | 91% | - | - | -
Cc1ccc(N2C(=O)C(NC(=O)c3ccccc3)(C(F)(F)F)C3=C2CC(C)(C)CC3=O)cc1 (stereo not given) | - | - | - | - | - | . | . | . | .
SMILES | RGS4 inh | RGS4 pot | MrgX1 allo act | MrgX1 antagonist | MrgX1 agonist | MrgX1 ag confirm | HEK293 Ca flux | HEK293 Ca counter | HEK293 Ca cntr2 | others
CCCCc1cc(=O)oc2cc(C)cc(OC(C)C(=O)NC(Cc3c[nH]c4ccc(O)cc34)C(=O)O)c12 (stereo not given) | - | - | - | - | - | . | . | . | .
COc1cc(/C=C2/C(=O)NN(c3cccc(Cl)c3)C2=O)cc(OC)c1O | - | - | - | - | 79.3 | 420.7% | - | - | 84.1 | M3R Ca ctr=-;M3R basal Ca ctr=106.5%
Cn1ncc(Cl)c1C(=O)Nc1nc2ccc(Cl)cc2s1 | - | - | - | - | - | . | . | . | .
CCN(CC)c1ncnc2c1[nH]c1ccccc12 | - | - | - | - | 28.1 | 124.8% | - | - | -
NN1C(=O)/C(=C2/Sc3ccccc3N2CCCS(=O)(=O)O)SC1=S | - | - | - | - | - | . | . | . | .
O=C(C1CCN(c2nnc(-n3cccc3)s2)CC1)N1CCN(Cc2ccc3c(c2)OCO3)CC1 | - | - | - | - | - | . | . | . | .
O=C(c1ccc2ccccc2n1)N1CCN(Cc2c(F)cccc2Cl)CC1 | - | - | - | - | - | . | . | . | .
CCOC(=O)[C@@H]1[C@H]2COc3cc(OC)ccc3[C@@H]2N2C(=O)N(c3ccc(Cl)cc3)C(=O)[C@@]12C | - | - | - | - | - | . | . | . | . | RGS4 block valid=-;M3R Ca ctr=-;M3R basal Ca ctr=-
CCNC(=O)O/N=C1\CCCCC1c1ccc([N+](=O)[O-])cc1[N+](=O)[O-] (stereo not given) | - | - | - | - | - | . | . | . | .
O=C(Nc1ccc(N2CCOCC2)cc1)C1(c2ccc(Cl)cc2)CCC1 | - | - | - | - | - | . | . | . | .
O=S(=O)(NC1CC(NS(=O)(=O)OCC(Cl)(Cl)Cl)C2CCCCC12)OCC(Cl)(Cl)Cl (stereo not given) | - | - | - | - | - | . | . | . | .
Oc1ccccc1-c1nnc2n1CCCCC2 | - | - | - | - | 26.9 | - | - | - | -
